TRPC4 inh = inhibitors of mouse TRPC4 channel; 0.39% of 300,000 active; Q9QUQ5; B-score at 10 µM; HEK293 TRPC4beta/mu-opioid, DAMGO-evoked Fluo4 calcium flux; active compounds read low; AID 2247;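 active = B-score over 3 SD under the library average, no early fluorescence shift, positive overall ratio signal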
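test system = HEK293 cells with stable TRPC4beta plus mu-opioid receptor expression | detection = Fluo4 Ca2+ flux fluorescence | read-out = integrated fluorescence ratio relative to baseline, converted to per-well B score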
Kir21 block = inhibitors of mouse Kir2.1 inward-rectifier potassium channel; HEK293-Kir2.1, FluxOR thallium flux fluorescence; active compounds read low; B-score at 10 µM; 0.85% of 310,000 active; AID 1672;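 active = fluorescence ratio B-score at or below minus 3 SD of library scores, with starting-brightness B-score within 2 SD, cut at about -4.2 in these data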;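 note: channel flux triggered by added potassium and thallium sulfate stimulus; B-score of peak minus minimum fluorescence over baseline after thallium stimulus; more negative B-score means stronger Kir2.1 block with less thallium influx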
Target sequence (P35561 whole entry, looked up): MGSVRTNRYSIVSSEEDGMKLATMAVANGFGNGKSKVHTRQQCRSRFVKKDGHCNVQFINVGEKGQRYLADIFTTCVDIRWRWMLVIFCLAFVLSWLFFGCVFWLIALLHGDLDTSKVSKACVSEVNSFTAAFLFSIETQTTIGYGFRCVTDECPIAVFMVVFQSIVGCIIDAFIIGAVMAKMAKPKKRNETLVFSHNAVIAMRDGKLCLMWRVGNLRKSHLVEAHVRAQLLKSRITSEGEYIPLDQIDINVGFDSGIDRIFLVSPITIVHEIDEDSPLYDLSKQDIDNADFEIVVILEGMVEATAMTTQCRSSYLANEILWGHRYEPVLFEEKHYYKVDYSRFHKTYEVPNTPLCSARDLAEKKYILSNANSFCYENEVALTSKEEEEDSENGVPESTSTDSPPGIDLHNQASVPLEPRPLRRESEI
TRPC6 act = mouse TRPC6 channel activation. Q61143. HEK293-TRPC6 membrane potential dye fluorescence; active compounds read high. B-score at 10 µM. 0.13% of 310,000 active. AID 2550;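 active = B-score of the integrated fluorescence ratio above library mean plus 3 SD, and starting fluorescence ratio within library mean plus 5 SD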;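 note: higher score means more depolarization so channel activation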
TRPC4 potent = allosterically enhances the mouse TRPC4 cation channel; HEK293 TRPC4beta/mu-opioid, DAMGO EC20, Fluo-4 Ca2+ flux; active compounds read high; 0.42% of 310,000 active; AID 2227; Q9QUQ5; B-score at 10 µM;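 active = B-score of calcium response area above 5 SD of library B-scores, with initial fluorescence ratio within 5 SD of library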;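 note: B-score of integrated fluorescence ratio over time as area under calcium response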
TRPC4 agonist = TRPC4 (mouse) channel activation | Q9QUQ5 | HEK293 TRPC4beta/mu-opioid, Fluo4 calcium fluorescence; active compounds read high | B-score at 10 µM | 0.49% of 310,000 active | AID 2237;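 active = B-score above 5 SD of library B-scores, and initial fluorescence ratio not above library mean plus 5 SD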;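 note: positive B-score marks a calcium rise read as TRPC4 activation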
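Technique: kinetic Fluo4 calcium fluorescence; Test system: TRPC4beta and mu-opioid receptor HEK293 stable cells; Measure: B-scored integrated calcium fluorescence ratio; Benchmarks: low control buffer alone, high control maximal DAMGO; Schedule: 45 min room-temperature Fluo4 loading, 110 s read.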
TRPC6 inh = blocks the mouse TRPC6 cation channel. HEK293-TRPC6, membrane potential dye, ACh-evoked depolarization; active compounds read low. B-score at 10 µM. 1.1% of 310,000 active. AID 2553. Q61143;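 active = B-score under library mean minus 3 SD, initial fluorescence not abnormally high, positive integrated signal ratio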;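 note: B-score derived from integrated fluorescence ratio over the kinetic read; more negative B-score means stronger inhibition of depolarization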
TRPC4 sel inh 2 = second selectivity test of TRPC6 inhibitors: effect on mouse TRPC4; 42% of 920 active; shares compounds with TRPC6 inh; AID 2776; HEK293 TRPC4/MOR, membrane potential dye fluorescence; channel activated by saturating DAMGO dose; inhibition, % at 10 µM;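 active = compounds whose fluorescence signal differed from control wells by over 3 SD, either direction, in both duplicate plates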
TRPC4 spec = tests whether TRPC6 inhibitors also affect mouse TRPC4; shares compounds with TRPC6 inh; HEK293 TRPC4/mu-opioid, membrane potential fluorescence; activity change, negative = inhibition, % at 10 µM; 61% of 920 active;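 active = rise or fall in signal beyond 3 SD of buffer-only wells in both replicate plates, either sign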;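 note: integrated kinetic ratio of fluorescence range over baseline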
HEK293 MPD ctr 2-1 = parental HEK293 nonspecific activity of TRPC6 inhibitors, second screen; parental HEK293 membrane potential dye fluorescence; maximal acetylcholine challenge after compound addition; shares compounds with TRPC6 inh; 31% of 920 active; signal change vs control, % at 10 µM;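 active = membrane potential signal moving either way by over 3 SD of the maximum-effect control, in both duplicate plates, meaning non-specific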
HEK293 MPD ctr-1 = checks TRPC6 inhibitor effects in parental HEK293 cells. shares compounds with TRPC6 inh. 60% of 920 active. membrane potential signal change, % at 10 µM. parental HEK293 membrane potential dye fluorescence. AID 2780;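 active = membrane potential signal shifting up or down by more than 3 SD of buffer-only wells, on both duplicate plates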
HEK293 MPD ctr-2 = counter-screen for TRPC6 modulators: effect in parental HEK293 cells; shares compounds with TRPC6 inh; membrane potential dye fluorescence; membrane potential signal change, % at 10 µM; 51% of 2,400 active; AID 488924;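 active = membrane potential signal moves up or down beyond 5 SD from buffer-only wells, on both duplicate plates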
HEK293 MPD ctr 2-2 = second counter-screen for TRPC6 modulators: effect in parental HEK293 cells; shares compounds with TRPC6 inh; membrane potential dye fluorescence; after compound, maximal acetylcholine stimulation; inhibition, % at 10 µM; 14% of 2,400 active; AID 488926;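 active = membrane potential signal drops by more than 5 SD from the mean control signal, in both duplicate plates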;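 note: plate controls were acetylcholine ECmax control wells for no effect and buffer only wells for full effect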
TRPC4/MOR mod = selectivity of TRPC6 modulators against mouse TRPC4 | HEK293 TRPC4/mu-opioid, membrane potential fluorescence | 69% of 2,400 active | percent change from control (negative = decrease, positive = increase), % at 10 µM | shares compounds with TRPC6 inh;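 active = membrane potential signal moved up or down beyond 5 SD of buffer control wells, in both duplicate plates, actives on both sides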;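 note: plate controls were assay buffer wells for no effect and DAMGO maximal-effect wells for full effect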
TRPC4 ctr inh 2 = second check of whether TRPC6 modulators also affect mouse TRPC4 | 55% of 2,400 active | inhibition, % at 10 µM | HEK293 TRPC4/mu-opioid, membrane potential dye fluorescence; stimulated with maximal-effect DAMGO | AID 488928 | shares compounds with TRPC6 inh;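 active = drop in membrane potential signal beyond 5 SD of the control wells in both duplicate plates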;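 note: TRPC4 counter screen for TRPC6 hits run under conditions tuned for TRPC6 not TRPC4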
TRPC6 inh conf = confirmation of mouse TRPC6 inhibitors | shares compounds with TRPC6 inh | HEK293-TRPC6, membrane potential dye, ACh-evoked depolarization | inhibition, % at 10 µM | 43% of 3,300 active | AID 488960;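 active = fluorescence ratio falls more than 5 SD below the full-stimulation control mean, in both duplicate runs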;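 note: integrated fluorescence ratio of peak minus minimum over baseline after agonist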
TRPC6 act confirm = confirmation of mouse TRPC6 activators | shares compounds with TRPC6 inh | HEK293-TRPC6 membrane potential dye fluorescence, FDSS | activation, % at 10 µM | 11% of 2,800 active | AID 488961;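 active = ratio signal rise beyond 5 SD above unstimulated control wells' mean, seen in both duplicate runs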;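 note: plate controls were buffer EC0 wells for no effect and acetylcholine ECmax response for full effect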
Active calls of the source: *; i = inactive; x = no result shown. A selection: hits, their analogues and other compounds. The true share with any hit is near 2.9%.

SMILES	TRPC4 inh	Kir21 block	TRPC6 act	TRPC4 potent	TRPC4 agonist	TRPC6 inh	TRPC6 inh conf	TRPC6 act confirm	others
Nc1nc2c([N+](=O)[O-])cccc2s1	i	-0.05	i	i	i	i	x	x
CN1Cc2c(N3CCOCC3)nc3sc(C(=O)c4ccc(Br)cc4)c(N)c3c2CC1(C)C	i	0.49	i	i	i	-7.2*	i	i	TRPC4 sel inh 2=i;TRPC4 spec=-11%*;HEK293 MPD ctr 2-1=i;HEK293 MPD ctr-1=-161%*
COc1ccccc1-n1cc(CN2CCN(C3CCCC3)C(CCO)C2)cn1 (stereo unspecified)	i	0.3	i	i	i	-5.2*	36%*	x	HEK293 MPD ctr-2=i;HEK293 MPD ctr 2-2=i;TRPC4/MOR mod=10%*;TRPC4 ctr inh 2=i
Cc1ccc(-n2nnnc2SCC(=O)N2CCCCC2)cc1	i	-0.01	i	i	i	i	x	x
Cc1cccc(-c2cc3nc(C)cc(NCCCN(C)C)n3n2)c1	i	-1.3	i	13*	i	-7.2*	56%*	i	HEK293 MPD ctr-2=-194%*;HEK293 MPD ctr 2-2=74%*;TRPC4/MOR mod=-40%*;TRPC4 ctr inh 2=60%*
COc1ccc(Cn2c(-c3ccc(C)cc3)c[n+]3ccccc23)cc1	i	-0.88	i	i	i	-6.2*	46%*	i	HEK293 MPD ctr-2=-232%*;HEK293 MPD ctr 2-2=i;TRPC4/MOR mod=-30%*;TRPC4 ctr inh 2=48%*
CC12CCC(=O)N1C(C(=O)N1CCN(c3ccc(C(F)(F)F)cc3[N+](=O)[O-])CC1)CS2 (stereo unspecified)	i	0.74	i	i	i	i	x	x
C=CCOC(=O)C1=C(C)OC(N)=C(C#N)C1c1ccc2c(c1)OCO2 (stereo unspecified)	i	-1.2	i	i	i	i	x	x
O=C(N/N=C/c1cn(-c2cccs2)nc1-c1ccccc1)c1ccccc1O	i	-1.5	i	i	i	i	x	x
Cc1c(O)c(CN(C)C)cc2c1oc(=O)c1ccccc12	i	0.11	i	i	i	-5.2*	i	i	HEK293 MPD ctr-2=-126%*;HEK293 MPD ctr 2-2=i;TRPC4/MOR mod=-28%*;TRPC4 ctr inh 2=i
CN1CCN(NS(=O)(=O)c2cccs2)CC1	i	-0.29	i	i	i	i	x	x
C=CCn1c(SCC(=O)Nc2sc3c(c2C#N)CCC3)nnc1C1COc2ccccc2O1 (stereo unspecified)	i	-1	i	i	i	i	x	x
COCC(C)NC(=O)c1ccc(CN2CCc3ccccc3C2)cc1 (stereo unspecified)	i	-0.23	i	i	i	-6.9*	i	i	TRPC4 sel inh 2=i;TRPC4 spec=i;HEK293 MPD ctr 2-1=i;HEK293 MPD ctr-1=0.8%*
Cc1cc(Cl)cc(C)c1OCCn1ccnc1	i	-3.1	i	i	i	i	x	x
CC(C)CCn1c(SCC(=O)NC2CCS(=O)(=O)C2)nc2cc(Cl)ccc2c1=O (stereo unspecified)	i	0.57	i	i	i	i	x	x
CCNc1c2c(nc3ccccc13)CC(C)(C)CC2=O	i	1.6	i	i	i	-7.8*	i	i	TRPC4 sel inh 2=65%*;TRPC4 spec=i;HEK293 MPD ctr 2-1=i;HEK293 MPD ctr-1=-138%*
COc1ccc(NC(=O)c2c(NC(=O)CCC(=O)O)sc(-c3ccccc3)c2C)cc1	i	-1	i	i	i	i	x	x
Cc1[nH]n(-c2ccccc2)c(=O)c1CCO	i	1.2	i	i	i	i	x	x
COC(=O)c1ccc(CN2CCN(C3CCCC3)C(CCO)C2)cc1 (stereo unspecified)	i	-0.02	i	i	i	-9.5*	63%*	x	TRPC4 sel inh 2=i;TRPC4 spec=2.2%*;HEK293 MPD ctr 2-1=6.0%*;HEK293 MPD ctr-1=4.6%*
C/C1=C\CCC2C(/C=C(\C)CC1)OC(=O)C2CN1CCCCC1 (stereo unspecified)	i	0.69	i	i	i	i	x	x
C=CCn1c(SCC(=O)c2cc(C)n(CC3CCCO3)c2C)nnc1-c1ccccc1 (stereo unspecified)	i	-0.26	16*	i	i	i	x	82%*	HEK293 MPD ctr-2=110%*;HEK293 MPD ctr 2-2=i;TRPC4/MOR mod=26%*;TRPC4 ctr inh 2=i
NC(=NC(=O)c1ccc(Cl)cc1)N1N=CCC1c1ccccc1 (stereo unspecified)	i	-0.22	i	i	i	i	x	x
Oc1c(C(Nc2ccccn2)c2ccccn2)ccc2cccnc12 (stereo unspecified)	i	0.91	i	i	i	-6.2*	40%*	i	HEK293 MPD ctr-2=i;HEK293 MPD ctr 2-2=i;TRPC4/MOR mod=9.5%*;TRPC4 ctr inh 2=i
Cc1cc(C)c(OCCCCCn2ccnc2)c(C)c1	i	-1.4	i	i	i	i	x	x
CCN(CC)CCN1C(=O)Cn2c(C)c(C)c3cccc1c32	i	-0.26	i	i	i	-8.4*	53%*	i	TRPC4 sel inh 2=50%*;TRPC4 spec=-17%*;HEK293 MPD ctr 2-1=i;HEK293 MPD ctr-1=-254%*;HEK293 MPD ctr-2=i;HEK293 MPD ctr 2-2=i;TRPC4/MOR mod=-18%*;TRPC4 ctr inh 2=61%*
Cc1csc(=O)n1CCC(=O)OCC(=O)N(CC(C)C)c1c(N)n(Cc2ccccc2)c(=O)[nH]c1=O	i	0.11	i	i	i	i	x	x
COc1cccc(NC(=O)CSc2nccn2-c2cccc(OC)c2)c1	i	-1.5	i	i	i	i	x	x
CC(C)Oc1cc(C(=O)NC2CCCCC2)c2ccccc2n1	i	2.3	i	i	i	i	x	x

Source: PubChem BioAssay
